Source: PubChem BioAssay
Shown are actives, neighbours in structure and some others; about 2.9% of the full set was active somewhere.
CAL PDZ FP-1 = CAL PDZ (human) peptide binding inhibition; Q9HD26; purified CAL PDZ, TMR-peptide fluorescence polarization, 1 h; inhibition, % at 24.9 µM; actives 0.92% (n = 300,000);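 active means mean inhibition of at least 30% with at least half of replicates also reaching 30%; inconclusive means no clear call, values can overlap the other calls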;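 further: 0% = DMSO neutral control and 100% = excess unlabeled competitor peptide PRC23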
CAL PDZ FP-2 = human CAL PDZ-peptide interaction inhibition; Q9HD26; purified CAL PDZ, TMR-peptide fluorescence polarization, 1 h; inhibition, % at 20 µM; actives 0.02% (n = 330,000); AID 504414;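 active means highest replicate inhibition of at least 40%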;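 further: plate controls were DMSO neutral control wells for no effect and unlabeled competitor peptide control wells for full effect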
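material = purified tagged CAL PDZ domain construct (CerCALP) | buffer or medium = sodium phosphate/NaCl buffer pH 7.4 with TCEP, IgG, Thesit | reagent = TMR-labelled reporter peptide T*-PRC34 bound in PDZ groove | incubation = 1 h room-temperature incubation prior to read | measured by = fluorescence polarization (mP) | evaluation = percent inhibition from loss of millipolarization | control set = unlabelled peptide and DMSO controls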
DENV2 CPE = DENV2-induced cell death inhibition | DENV2-infected cells, cytopathic effect rescue, plate reader | CPE inhibition, % at 9.99 µM | actives 1.7% (n = 350,000); in the data active means CPE inhibition above about 20%, passing the limit was not always enough; inconclusive means no clear call, values can overlap the other calls; tested in BHK-21 cells;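 further: 0% = median of neutral control wells and 100% = median of positive control wells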
ERAP1 inh = ERAP1 (human) enzyme inhibition | recombinant ERAP1, Leu-AMC fluorescence, 60 min | inhibition, % at 10.7 µM | Q9NZ08 | actives 0.15% (n = 340,000) | AID 652197;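 active means mean replicate inhibition of at least 30%, or all replicates individually reaching that 30% level; inactive means mean below 30% and not every replicate reaching it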;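 further: 0% = neutral control wells and 100% = L-leucinethiol positive control wells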
SIRT5 block = sirtuin-5 (human) deacylase inhibition; inhibition, % at 15 µM; Q9NXA8; AID 652115; Purified SirT5, succinyl-peptide AMC, trypsin-coupled fluorescence; actives 1.1% (n = 330,000); in the data active means inhibition above about 15%; inconclusive means no clear call, values can overlap the other calls
Target sequence (Q9NXA8 whole entry, looked up): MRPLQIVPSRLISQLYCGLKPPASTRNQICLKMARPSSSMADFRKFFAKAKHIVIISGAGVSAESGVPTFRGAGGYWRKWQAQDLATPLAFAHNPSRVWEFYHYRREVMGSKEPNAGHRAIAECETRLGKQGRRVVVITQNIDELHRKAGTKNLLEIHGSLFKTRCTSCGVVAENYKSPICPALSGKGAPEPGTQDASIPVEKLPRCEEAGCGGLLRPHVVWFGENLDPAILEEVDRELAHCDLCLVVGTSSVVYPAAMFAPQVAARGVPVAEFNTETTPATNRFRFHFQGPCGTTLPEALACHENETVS
S100A4 MyoIIA = blocks human S100A4 binding to myosin IIA peptide; S100A4/TAMRA-MyoIIA peptide fluorescence polarization; AID 652163; inhibition, % at 10.7 µM; P26447; actives 0.14% (n = 360,000);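 active means mean inhibition of at least 70% across replicates, with every replicate also reaching that level; inconclusive means mean inhibition reaches 70% but some replicates fall short; inactive means mean inhibition below 70%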
Target sequence (P26447 whole entry, looked up): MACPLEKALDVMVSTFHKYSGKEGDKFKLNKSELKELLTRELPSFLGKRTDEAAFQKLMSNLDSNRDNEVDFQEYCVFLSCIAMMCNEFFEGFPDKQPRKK
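System – human S100A4 monomer protein, biochemical binding assay · Buffer or medium – Calcium-containing HEPES buffer, pH 7.2 · Timing – 5 min between mix addition and reading · Also added – TAMRA-labelled myosin IIA heavy-chain peptide probe, 5 nM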
Active calls of the source: *; ? = inconclusive; . = no result shown.

SMILES	CAL PDZ FP-1	CAL PDZ FP-2	DENV2 CPE	ERAP1 inh	SIRT5 block	S100A4 MyoIIA
COc1cccc(-c2ccc3n(c2=O)C[C@@H]2[C@@H](CO)[C@H](C(=O)N4CCCCC4)N(C)[C@H]32)c1	.	.	-1.4	-1.0	-2.1	-10.5
CN1c2ccc(Br)cc2[C@@H]2[C@@H](CCN2S(=O)(=O)c2ccccc2)[C@H]1CO	.	.	116.3*	-2.5	8.3	6.7
C[C@@H]1CCCCO[C@H](CN(C)C(=O)C2CCCCC2)[C@@H](C)CN([C@@H](C)CO)C(=O)c2cc(NC(=O)C3CCCCC3)ccc2O1	.	.	-21.5	3.2	5.0	-6.0
O=C(C1CCOCC1)N1[C@H](CO)[C@@H](c2ccccc2)C12CN(Cc1cccc(Cl)c1)C2	.	.	-8.0	1.7	0.8	-3.0
Cc1cc(NC(=O)Cn2c(=O)oc3ccc(Cl)cc32)no1	.	-1.2	44.9*	2.3	-3.9	-5.9
O=C(c1cccnc1)N1C[C@@H]2[C@H](c3ccccc31)[C@H](CO)N2CC1CCCCC1	.	.	29.2*	0.6	6.4	3.7
Cc1ccc(S(=O)(=O)N2CCN(C(=O)COC(=O)/C=C/c3ccc(F)cc3)CC2)c(C)c1	-2.5	-2.0	4.7	-0.6	-0.4	5.9
Cc1c(Br)c(O)c(Br)c(O)c1/C=N/n1c(-c2ccccc2)n[nH]c1=S	-2.9	-1.1	.	0.2	29.8*	-3.8
O=C(COc1ccc2ccccc2c1)NNC(=O)Nc1ccccc1F	-3.1	0.7	18.6	4.3	-0.9	-10.7
Cc1ccc(SC[C@H](Cc2ccccc2)N2CC[C@@H](C)CCC2=O)cc1	-5.9	-0.3	94.3*	-13.2	.	-2.3
CCO[C@@H]1OC(C(=O)N2CCN(Cc3ccc4c(c3)OCO4)CC2)=C[C@H](c2ccccc2)[C@H]1CCCO	.	.	1.0	2.5	1.5	34.6
O=C(NCCc1ccccc1)[C@@H]1[C@@H](CO)[C@@H]2Cn3c(cccc3=O)[C@H]1N2Cc1ccccn1	.	.	3.1	-3.4	-8.2	14.1
Cc1ccc(C)c(NC(=O)Cn2nc([N+](=O)[O-])c(Br)c2C)c1	-1.5	-2.9	-2.9	0.8	32.9*	-3.5
Cc1ccc(S(=O)(=O)N[C@H]2CC[C@H](CCNC(=O)C3CCCC3)O[C@H]2CO)cc1	.	.	26.7*	-0.7	-1.6	-3.9
CNC(=O)c1cc(Nc2nnc(C)c3ccccc23)ccc1OC	35.3*	.	.	.	.	.
Cc1ccc(S(=O)(=O)N[C@@H]2C=C[C@H](CC(=O)N3CCN(c4ccccc4)CC3)O[C@H]2CO)cc1	.	.	-4.2	-1.5	2.4	4.4
CC(=O)c1ccc(NC(=S)N(CCCN(C)C)Cc2ccccc2)cc1	57.7*	0.4	0.0	0.2	-0.3	-8.4
O=C1Cc2cc(S(=O)(=O)N3CCNCC3)ccc2N1	-5.2	0.0	34.4*	4.2	.	4.8
COc1ccc([C@@H]2[C@@H](C)N(c3ccccc3)c3ccccc3C(=O)N2Cc2ccccc2)cc1	.	.	85.8*	0.2	.	-1.9
O=C(CSc1cnc2ccccc2n1)c1ccc(F)cc1	-3.5	-2.9	32.6*	2.3	-2.5	-2.3
O=C(O)COc1ccc(/C=N/NC(=O)c2ccc(-c3csc(Nc4ccc(Cl)cc4)n3)cc2)cc1	-2.3	-1.3	.	-6.0	28.4*	0.8
COc1ccc(S(=O)(=O)N(C)C[C@@H]2Oc3ccc(NS(=O)(=O)c4ccc(C)cc4)cc3C(=O)N([C@H](C)CO)C[C@@H]2C)cc1	.	.	-4.8	-1.6	11.5	-2.1
CO[C@@H]1CN(C)C(=O)c2cc(NC(C)=O)ccc2OC[C@@H](C)N(C(=O)c2ccccn2)C[C@H]1C	.	.	1.2	.	-3.5	-2.3
Cc1ccc(-c2cnc3c(c2)C(=O)N([C@H](C)CO)C[C@@H](C)[C@H](CN(C)C(=O)c2ccccc2)O3)cc1	.	.	-10.1	3.7	-2.8	2.3
C[C@H](NC(=O)C[C@H]1CC[C@@H]2[C@H](COC[C@@H](O)CN2C(=O)Nc2cc(Cl)cc(Cl)c2)O1)c1ccccc1	.	.	-1.4	-0.5	5.3	3.6
SMILES	CAL PDZ FP-1	CAL PDZ FP-2	DENV2 CPE	ERAP1 inh	SIRT5 block	S100A4 MyoIIA
N#C[C@H]1[C@@H](c2ccccc2C2=CCCC2)[C@@H](CO)N1C(=O)NC1CCCC1	.	.	?	3.1	1.9	1.9
Cc1ccc(S(=O)(=O)NCC[C@@H]2CC[C@H](NC(=O)CCN3CCCCC3)[C@H](CO)O2)cc1	.	.	72.6*	-2.0	3.7	4.9
COc1ccc(S(=O)(=O)N(C)C[C@H]2Oc3c(NC(=O)Nc4ccc5c(c4)OCO5)cccc3C(=O)N([C@H](C)CO)C[C@H]2C)cc1	.	.	14.6	0.4	-2.2	-70.2
COc1ccccc1S(=O)(=O)N[C@H]1CC[C@H](CC(=O)N2CCN(C)CC2)O[C@@H]1CO	.	.	-11.3	3.2	3.9	128.0*
O=C(CC(=O)NCc1ccc(Cl)cc1)NCc1ccccc1	0.8	-1.1	4.0	-2.5	-2.7	-5.8
C=CCc1ccc(OCCCOc2ccc(C)cc2OC)c(OC)c1	-0.3	-0.3	.	.	.	.
O=C(C[C@@H]1CC[C@H]2[C@@H](COC[C@H](O)CN2C(=O)Nc2cc(Cl)cc(Cl)c2)O1)NCC1CC1	.	.	19.6	0.8	0.8	2.4
O=C(C[C@@H]1CC[C@H](NC(=O)CN2CCOCC2)[C@H](CO)O1)NCCc1ccncc1	.	.	3.7	-2.1	7.2	-5.8
CC(C)NC(=O)N(C)C[C@@H]1OCCCC[C@H](C)Oc2ccc(NC(=O)CCC(F)(F)F)cc2C(=O)N([C@@H](C)CO)C[C@@H]1C	.	.	5.5	1.7	0.2	0.9
COC(=O)[C@H](CC(C)C)NC(=O)NCCC1=CCCCC1	75.9*	-0.3	-2.2	0.0	1.2	-3.6
C/C(=N/Nc1ncc(Br)cn1)c1ccc(Br)cc1	-5.0	-3.6	-3.1	-3.2	-1.0	-1.0
O=C(O)c1ccc(N/N=C/c2cc(Br)cs2)cc1	35.7*	0.5	3.3	-25.2	1.2	-1.3
CC(N)c1csc(Nc2ccc(C(=O)NCCCO)cn2)n1 (centres undefined)	.	.	30.2*	4.7	1.7	-0.9
CCOC(=O)c1cccc(NC(=O)CCS(=O)(=O)c2cccs2)c1	-2.6	.	.	.	.	.
CC(C(=O)Nc1cccc(S(=O)(=O)N2CCOCC2)c1)N1CCN(c2ccc(F)cc2)CC1 (centres undefined)	-4.8	-0.7	-3.8	3.3	16.1*	-2.2
Cc1ccc(-n2ncc3c(=O)[nH]c(SCC(=O)N4CCCC4)nc32)cc1C	.	-1.3	63.1*	5.8	-1.9	-0.3
Cc1cc(-c2n[nH]c(=S)n2-c2ccccc2C)cs1	62.0*	-1.3	.	.	.	.
Cc1ccc(NC(=S)Nc2cccc3cnccc23)cc1	-6.5	0.2	71.9*	5.6	1.1	3.5
COC(=O)C[C@@H]1C[C@H]2c3cc(NS(=O)(=O)c4ccc(OC)cc4)ccc3O[C@H]2[C@H](CO)O1	.	.	14.2	.	.	.
